hERG protect: shields human hERG channel from block by proarrhythmic agents; CHO-hERG, FluxOR thallium flux, dofetilide IC70 present; AID 1511; activation (rescue from dofetilide block), less the hit threshold, % at 10 µM; Q12809; actives 0.51% (n = 310,000);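 active means activation above the mean of controls blocked by dofetilide plus 5 SD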;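 further: thallium influx through hERG after potassium depolarization seen as dye fluorescence rise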
KCNK3 inh: human KCNK3 channel inhibition, primary screen; B-score at 10 µM; AID 602410; CHO-KCNK3 thallium flux, FluxOR fluorescence; hits give low values; actives 0.84% (n = 340,000);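 active means B-score under library mean minus 4 SD, starting fluorescence ratio at most library mean plus 5 SD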;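 further: more negative B-score means stronger inhibition of thallium flux through KCNK3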
Target sequence (O14649 whole entry, looked up): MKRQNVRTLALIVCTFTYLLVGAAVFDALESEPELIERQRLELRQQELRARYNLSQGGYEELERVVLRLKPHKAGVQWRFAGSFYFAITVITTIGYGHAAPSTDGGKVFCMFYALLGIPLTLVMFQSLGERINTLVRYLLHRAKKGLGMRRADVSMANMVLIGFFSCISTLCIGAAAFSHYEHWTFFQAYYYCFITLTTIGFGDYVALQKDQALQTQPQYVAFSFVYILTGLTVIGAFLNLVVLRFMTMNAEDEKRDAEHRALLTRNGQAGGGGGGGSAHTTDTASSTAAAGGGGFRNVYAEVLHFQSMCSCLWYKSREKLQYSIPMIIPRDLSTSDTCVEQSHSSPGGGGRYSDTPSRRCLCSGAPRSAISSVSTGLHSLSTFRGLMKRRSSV
KCNQ1 block: human KCNQ1 channel inhibition; P51787; CHO-K1 KCNQ1, FluxOR thallium flux fluorescence; hits give high values; B-score at 10 µM; actives 1.3% (n = 310,000);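 active means compounds whose thallium flux B-score, printed positive for inhibition, exceeds three library SD while starting fluorescence stays within three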;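 further: channel opened by potassium depolarization with thallium stimulus after 20 min compound exposure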
KCNK9 block: human KCNK9 channel inhibition. Q9NPC2. HEK293 KCNK9, FluxOR thallium flux fluorescence; hits give low values. B-score at 10 µM. actives 1.2% (n = 310,000). AID 488922;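 active means ratio B-score over 3 SD below the library mean, with starting fluorescence within 5 SD of its mean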;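 further: negative B-score means less thallium flux so channel inhibition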
Target sequence (Q9NPC2 whole entry, looked up): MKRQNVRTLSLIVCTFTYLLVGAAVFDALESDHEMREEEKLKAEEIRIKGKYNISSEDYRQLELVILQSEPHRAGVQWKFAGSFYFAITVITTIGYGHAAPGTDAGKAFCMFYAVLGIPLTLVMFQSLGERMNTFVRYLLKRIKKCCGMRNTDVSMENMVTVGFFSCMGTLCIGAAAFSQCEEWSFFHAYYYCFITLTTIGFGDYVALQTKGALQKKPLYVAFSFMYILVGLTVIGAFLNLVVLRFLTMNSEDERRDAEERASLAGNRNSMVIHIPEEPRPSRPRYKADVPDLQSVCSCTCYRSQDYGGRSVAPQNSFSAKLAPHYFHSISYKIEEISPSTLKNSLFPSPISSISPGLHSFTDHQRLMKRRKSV
Kir21 inh: blocks the mouse Kir2.1 inward-rectifier potassium channel | HEK293-Kir2.1, FluxOR thallium flux fluorescence; hits give low values | B-score at 10 µM | actives 0.85% (n = 310,000) | AID 1672;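 active means fluorescence ratio B-score at or below minus 3 SD of library scores, with starting-brightness B-score within 2 SD, cut at about -4.2 in these data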;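 further: channel flux triggered by added potassium and thallium sulfate stimulus; B-score of peak minus minimum fluorescence over baseline after thallium stimulus; more negative B-score means stronger Kir2.1 block with less thallium influx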
KCNQ1 pot: human KCNQ1 channel potentiation or activation. CHO-K1 KCNQ1, thallium flux FluxOR fluorescence; hits give high values. B-score at 10 µM. actives 0.35% (n = 310,000). AID 2648;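 active means fluorescence ratio B-score, a plate-corrected score, at least three library SD, with initial intensity B-score within 5 SD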
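System: CHO-K1 cells stably expressing KCNQ1 / Medium: assay buffer for compound exposure, DMSO matched across wells / Reagent: thallium- and potassium-containing depolarizing buffer / Compound: one concentration, matched DMSO / Incubation: 20 min compound pretreatment at room temperature / Measured by: kinetic FluxOR fluorescence, 10 s baseline plus 110 s post-stimulus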
KCNK3 inh conf: confirmation of human KCNK3 two-pore domain potassium channel inhibitors | shares compounds with KCNK3 inh | CHO-KCNK3 thallium flux, FluxOR fluorescence; 0% buffer, 100% carvedilol maximal block | ratio percent of control, % at 10 µM | actives 99% (n = 2,400) | AID 651638;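 active means ratio percent of control, averaged over triplicates, above buffer control mean plus 5 SD, cut at about 64% in these data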;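 further: ratio is the fluorescence rise from min to max over baseline after thallium stimulus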
KCNK3 noninduced: counter-screen for KCNK3 inhibitors: effect in non-induced cells. shares compounds with KCNK3 inh. non-induced KCNK3 parental cells, FluxOR thallium flux; hits give low values. thallium flux ratio (lower = more inhibition) at 10 µM. actives 40% (n = 2,400). AID 651747;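 active means thallium flux ratio, averaged over three wells, more than 5 SD below the buffer control mean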;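 further: host cells are CHO cells without KCNK3 induction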
Large screens that a line does not name were inactive (follow-up assays come after a bar, where shown). This is a sample that favours compounds with a hit; in the whole collection about 3.8% have one here.

Oc1cccc(-c2nc3ccc4ccccc4c3c3c2CCC3)c1	KCNK3 inh -18.9 | KCNK3 inh conf 111.0 | KCNK3 noninduced 0.146
CCC(CO)Nc1nc2ccc(Cl)cc2c2ccccc12 (stereo not given)	KCNK3 inh -9.2 | KCNK3 inh conf 98 | KCNK3 noninduced inactive
COc1cc(NS(=O)(=O)c2ccc(NC(=S)NC(=O)/C=C/c3ccco3)cc2)ncn1	none
CC(C)n1nnc(-c2ccc(OCc3ccccc3F)cc2)n1	KCNK3 inh -9.13, KCNK9 block -7.93 | KCNK3 inh conf 99.3 | KCNK3 noninduced inactive
Cc1nn(-c2ccc(Cl)c(Cl)c2)c(=O)c2ccccc12	KCNK3 inh -11.3 | KCNK3 inh conf 105.0 | KCNK3 noninduced inactive
Cc1cc(C)cc(NC(=O)Cn2c(-c3ccccc3Cl)nc3ccccc32)c1	none
COc1ccc(/C=C/C(=O)OCc2cccc([N+](=O)[O-])c2)cc1	KCNK3 inh -9.59 | KCNK3 inh conf 95.3 | KCNK3 noninduced 0.14
Cc1cc(C)c2nc(-c3cccnc3)cc(C(=O)NC(C)c3cnn(C)c3C)c2c1 (stereo not given)	KCNK3 inh -9.23 | KCNK3 inh conf 111.0 | KCNK3 noninduced 0.156
Cc1ccnc2nc(C(=O)Nc3nc(-c4ccccn4)cs3)nn12	none
CCc1nc(N2CCN(C(=S)NCCCOC)CC2)c2c3c(sc2n1)CCCC3	KCNK3 inh -8.87 | KCNK3 inh conf 95.3 | KCNK3 noninduced 0.15
COCCN(CCOC)c1nc(-c2ccc(Cl)cc2)nc2ccccc12	KCNK3 inh -9.23, KCNK9 block -7.55 | KCNK3 inh conf 128.0 | KCNK3 noninduced inactive
COC(=O)CCCCCN1C(=O)NC(C2CC2)C(C(=O)OCc2ccccc2)=C1C (stereo not given)	none
Brc1ccc(-c2noc(COc3ccc4ccccc4c3)n2)o1	KCNK3 inh -9.1 | KCNK3 inh conf 102 | KCNK3 noninduced inactive
CCOC(=O)C1=C(CSc2nc(CC)c(C)cc2C#N)OC(N)=C(C#N)C1c1ccccc1 (stereo not given)	KCNK3 inh -9.8 | KCNK3 inh conf 109 | KCNK3 noninduced inactive
CCOC(=O)c1c(CSC(=N)N)n(-c2ccccc2)c2cc(Br)c(OC(C)=O)cc12	KCNK3 inh -10.4, Kir21 inh -4.45 | KCNK3 inh conf 129.3 | KCNK3 noninduced 0.138
O=C(Nc1ccccc1)c1ccc2nc(-c3ccco3)c(-c3ccco3)nc2c1	none
CC(C)N1CCc2c(sc(NC(=O)c3ccc(C(=O)c4ccccc4)cc3)c2C(N)=O)C1	none
O=c1c2ccccc2nc(SCc2nc3ccccc3s2)n1Cc1ccco1	KCNK3 inh -12 | KCNK3 inh conf 127 | KCNK3 noninduced 0.15
CCCc1cc(C(=O)Cc2ccc(C(=O)OCC)o2)c(O)cc1O	KCNK3 inh -11.2, KCNK9 block -16.9 | KCNK3 inh conf 104.3 | KCNK3 noninduced 0.133
CCCCCCC[C@@H](C/C=C/CCC(=O)N(C)C/C(=C/Cl)C/C(=C\C(=O)N1C[C@H](O)CC1=O)OC)OC	none (no result: hERG protect, KCNQ1 block, KCNK9 block, Kir21 inh, KCNQ1 pot)
CCc1ccc(NC(=O)c2sc3nc(C)nc(N4CCN(c5ccccn5)CC4)c3c2C)cc1	KCNK3 inh -12, KCNQ1 block 6 | KCNK3 inh conf 139 | KCNK3 noninduced 0.11
Nc1cc(S(=O)(=O)N2CCCCC2)ccc1Oc1ccc(Cl)cc1	KCNK3 inh -9 | KCNK3 inh conf 112 | KCNK3 noninduced inactive
COCCNC(=S)N/N=C/c1c2ccccc2cc2ccccc12	KCNK3 inh -14 | KCNK3 inh conf 110.0 | KCNK3 noninduced inactive
CCOC(=O)CC(=O)Nc1ccsc1C(N)=O	none
CN1C(=O)/C(=C\c2ccccc2OCc2ccccc2)SC1=S	none
Cc1ccc(NC(=O)Cn2c(=O)n(Cc3ccco3)c(=O)c3ccccc32)c(C)c1	none
Cc1cccc(OCCCSc2nc3ccccc3[nH]2)c1	KCNK3 inh -8.9 | KCNK3 inh conf 126 | KCNK3 noninduced 0.12
Cc1c(Nc2cc(Cl)c3nonc3c2[N+](=O)[O-])c(=O)n(-c2ccccc2)n1C	KCNK3 inh -18 (no result: hERG protect, KCNQ1 block, KCNK9 block, Kir21 inh, KCNQ1 pot) | KCNK3 inh conf 145 | KCNK3 noninduced 0.096
COc1ccc(-c2[nH]ncc2CN(C)C(C)c2cccs2)c(F)c1 (stereo not given)	KCNK3 inh -9.5 | KCNK3 inh conf 101.0 | KCNK3 noninduced inactive
CSCCn1c(C(C)(C)C)cc(C(=O)O)c1C	none
N#CC(Cc1ccccc1OC(F)F)c1nc2ccccc2[nH]1 (stereo not given)	none
COc1ccc(OC)c(-c2csc(N(CC3CCCO3)C(=O)C3CCCCC3)n2)c1 (stereo not given)	KCNK3 inh -9.5 | KCNK3 inh conf 93 | KCNK3 noninduced inactive
O=[N+]([O-])c1c(Nc2ccc(O)cc2)cc(Cl)c2nonc12	KCNK3 inh -11, KCNQ1 block 9, Kir21 inh -6.45 | KCNK3 inh conf 164.3 | KCNK3 noninduced 0.0537
CC(=O)Nc1ccc2c(c1)C(=O)c1ccc(Cl)cc1-2	none (no result: hERG protect, KCNQ1 block, KCNK9 block, Kir21 inh, KCNQ1 pot)
COc1ccc(Cn2c(SCC(=O)NCc3ccco3)nc3ccsc3c2=O)cc1	none
CCN(CC)CCNC(=O)c1ccc(NC(=O)c2cn(-c3ccc(F)cc3)nc2-c2cccc(OC)c2)cc1	KCNK3 inh -8.98, KCNQ1 block 11, Kir21 inh -5.51 | KCNK3 inh conf 111.3 | KCNK3 noninduced 0.146
CCCC(=O)Nc1ccc(-c2csc(N/N=C\c3ccncc3)n2)cc1	KCNK3 inh -8.8 | KCNK3 inh conf 106.7 | KCNK3 noninduced 0.155
COc1ccc(-c2csc3ncnc(N4CCN(c5ccc(OC)cc5)CC4)c23)cc1	KCNK3 inh -11 | KCNK3 inh conf 92.0 | KCNK3 noninduced inactive
COCCN1CCN(C(=O)c2ccc3c(c2)S(=O)(=O)c2ccccc2C3=O)CC1	none (no result: KCNK3 inh)
Cc1ccc(-n2nnnc2SCC(=O)NC(C(=O)O)(c2ccccc2)c2ccccc2)cc1C	none
O=C(CSc1nnc(SCc2cccc3ccccc23)s1)N/N=C/c1c[nH]c2ccccc12	none
CSc1ccc(CN(C)C(=O)C(c2ccccc2)c2ccccc2)cc1	KCNK3 inh -9.97 | KCNK3 inh conf 126.3 | KCNK3 noninduced 0.126
COc1ccccc1CNC(=O)c1sccc1-c1ccccc1	KCNK3 inh -9.98, Kir21 inh -6.56 | KCNK3 inh conf 103.3 | KCNK3 noninduced inactive
CCN1/C(=C/c2cc[n+](CCCS(=O)(=O)[O-])c3ccccc23)Sc2ccccc21	none
COC1CCCN(Cc2nc(Cc3ccccc3F)no2)C1 (stereo not given)	none
CCOC(=O)N1CCN(C(=O)COC(=O)c2cc(Cl)cc(Cl)c2)CC1	none (no result: hERG protect, KCNQ1 block, KCNK9 block, Kir21 inh, KCNQ1 pot)
COc1ccc(CN(C(=O)c2ccco2)c2ccc(C)c(C)c2)cc1	KCNK3 inh -10.5, KCNK9 block -7.1 | KCNK3 inh conf 105.3 | KCNK3 noninduced inactive
Cc1oc2ccc(O)c(CN(C)C)c2c1C(=O)c1ccccc1	none
Cc1ccc(CNc2ncnc(N)c2[N+](=O)[O-])cc1	none
O=C(Nc1cc(S(=O)(=O)N2CCOCC2)ccc1N1CCCC1)c1cccnc1Cl	none
O=C(COC(=O)c1cccc2ccccc12)Nc1cccnc1Cl	none

High-throughput results as filed in PubChem BioAssay.
